# According to ChEMBL document CHEMBL1944538, “Synthetic peptides derived from the sequence of a lasso peptide microcin J25 show antibacterial activity” (Bioorg Med Chem, 2012):
# Activity calls are given as the source filed them. The rule behind the calls is not given here. Positions of bridges follow the written chain, without caps; N, C: chain ends. Residues, ends and D or L forms follow the SMILES beside them.
# What was measured:
# [1] = system: Escherichia coli; assay: Antibacterial activity against Escherichia coli MC4100 up to 250 uM after 24 hrs by liquid growth inhibition assay; assay type: functional, organism-based
# Procedure, shortened: (§1)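 Liquid broth microdilution in LB. Peptide stocks were made in 20% methanol/water (1 or 2.5 mM), then serially doubled in water to final 0.01–100 or 0.5–250 µM. Inoculum was diluted to OD620 0.02–0.05. Plates ran 24 h at 37 °C and were read at OD620. MIC was the lowest concentration giving 100% growth inhibition (0.05 AU). Triplicate wells, three repeat experiments.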
# [2] = system: Escherichia coli; assay: Antibacterial activity against Escherichia coli DH5alpha up to 250 uM after 24 hrs by liquid growth inhibition assay; assay type: functional, organism-based; details: DH5[alpha]; procedure, shortened: as §1
# [3] = system: Salmonella enteritidis; assay: Antibacterial activity against Salmonella enteritidis AFLB 11 up to 250 uM after 24 hrs by liquid growth inhibition assay; assay type: functional, organism-based; details: Salmonella enterica subsp. enterica serovar Enteritidis; procedure, shortened: as §1
# [4] = system: Salmonella typhimurium; assay: Bactericidal activity against Salmonella Typhimurium ATCC 13311 after 24 hrs; assay type: functional, Salmonella enterica subsp. enterica serovar Typhimurium; details: Salmonella enterica, ATCC 13311, 24 h
# Procedure, shortened: (§2)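 For MBC, 10 µL from each clear well of the 24 h, 37 °C LB broth-dilution plate was spread on LB agar and incubated 24 h at 37 °C. MBC was the lowest concentration giving no growth on agar.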
# [5] = system: Salmonella enterica subsp. enterica serovar Montevideo; assay: Antibacterial activity against Salmonella montevideo 20 up to 250 uM after 24 hrs by liquid growth inhibition assay; assay type: functional; procedure, shortened: as §1
# [6] = Thermostability in boiling water after 3 hrs; assay type: physicochemical; details: buffer
# [7] = system: Salmonella enterica subsp. enterica serovar Newport; assay: Inhibition of oxygen consumption in Salmonella newport clinical isolate at 25 uM after 35 mins by Gilson Clarke oxygraph analysis; assay type: functional
# Procedure, shortened: (§3)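 Cells were held 35 min at 37 °C with peptide at the stated concentration. Respiration rate over the next 5 min was measured polarographically with a Clark electrode oxygraph at 37 °C. Results are percent of a peptide-free control; three independent experiments, mean ± SD.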
# [8] = Bactericidal activity against Salmonella newport clinical isolate after 24 hrs; assay type: functional, Salmonella enterica subsp. enterica serovar Newport; details: Salmonella enterica; procedure, shortened: as §2
# [9] = Antibacterial activity against Salmonella choleraesuis ATCC 10708 after 24 hrs by liquid growth inhibition assay; assay type: functional, Salmonella enterica subsp. enterica serovar Choleraesuis; details: Salmonella enterica, ATCC 10708, 24 h
# [10] = Cytotoxicity against human MCF7 cells assessed as cell viability at 0.3 to 100 uM after 24 hrs by MTT assay; assay type: cell-based; details: read-out: Activity
# Procedure, shortened: (§4)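 MTT assay. MDA-MB-435 cells were kept in RPMI 1640 and MCF7 cells in DMEM, both with 10% FBS, penicillin and streptomycin, at 37 °C and 5% CO2. Cells were seeded at 1×10^4/well and grown 24 h. Samples came from 1 mM stocks in 10% DMSO/water, twofold diluted to 0.3125–100 µM, and applied for 24 h. MTT (5 mg/mL) was added for 3.5 h, then DMSO solubilization and A570. Viability is relative to untreated cells; triplicate, mean.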
# [11] = system: Salmonella enteritidis; assay: Bactericidal activity against Salmonella enteritidis ATCC P76 after 24 hrs by liquid growth inhibition assay; assay type: functional, Salmonella enterica subsp. enterica serovar Enteritidis; details: Salmonella enterica, ATCC P76, 24 h
# [12] = Stability of the compound at 200 uM after overnight incubation by spot on lawn method in the presence of chymotrypsin; assay type: ADME
# [13] = system: Staphylococcus aureus; assay: Antibacterial activity against Staphylococcus aureus ATCC 6538; assay type: functional, organism-based
# [14] = system: Salmonella enteritidis; assay: Antibacterial activity against Salmonella enteritidis PT8 after 24 hrs by liquid growth inhibition assay; assay type: functional, Salmonella enterica subsp. enterica serovar Enteritidis; details: Salmonella enterica, PT8, 24 h; procedure, shortened: as §1
# [15] = system: Salmonella enteritidis; assay: Antibacterial activity against Salmonella enteritidis AFLB 41 up to 250 uM after 24 hrs by liquid growth inhibition assay; assay type: functional, organism-based; details: Salmonella enterica subsp. enterica serovar Enteritidis; procedure, shortened: as §1
# [16] = system: Salmonella typhimurium; assay: Antibacterial activity against Salmonella Typhimurium AFLB 25 after 24 hrs by liquid growth inhibition assay; assay type: functional, Salmonella enterica subsp. enterica serovar Typhimurium; details: Salmonella enterica, AFLB 25, 24 h; procedure, shortened: as §1
# [17] = system: Salmonella typhimurium; assay: Antibacterial activity against Salmonella Typhimurium ATCC 13311 after 24 hrs by liquid growth inhibition assay; assay type: functional, Salmonella enterica subsp. enterica serovar Typhimurium; details: Salmonella enterica, ATCC 13311, 24 h; procedure, shortened: as §1
# [18] = Stability of the compound at 150 uM after 30 mins by RP-HPLC analysis in the presence of pepsin; assay type: ADME; details: 0.5 h
# Procedure, shortened: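 Peptide (150 µM) was incubated at 37 °C with pepsin (4% w/w) in 0.1 N HCl. Aliquots taken at 0 and 30 min were quenched into 0.1 N NaOH/70% methanol and centrifuged. Supernatant was analysed by C18 RP-HPLC (15–50% isopropanol/water, 0.05% TFA, 35 min, UV 220 nm). Fragments were identified by MALDI-TOF.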
# [19] = Antibacterial activity against Salmonella newport clinical isolate after 24 hrs by liquid growth inhibition assay; assay type: functional, Salmonella enterica subsp. enterica serovar Newport; details: Salmonella enterica; procedure, shortened: as §1
# [20] = Cytotoxicity against human MDA-MB-435 cells assessed as cell viability at 0.3 to 100 uM after 24 hrs by MTT assay; assay type: cell-based; details: read-out: Activity; procedure, shortened: as §4
# [21] = Antibacterial activity against Salmonella heidelberg ATCC 8326 after 24 hrs by liquid growth inhibition assay; assay type: functional, Salmonella enterica subsp. enterica serovar Heidelberg; details: Salmonella enterica, ATCC 8326, 24 h; procedure, shortened: as §1
# [22] = system: Salmonella enteritidis; assay: Antibacterial activity against Salmonella enteritidis ATCC 13076 up to 250 uM after 24 hrs by liquid growth inhibition assay; assay type: functional, organism-based; details: Salmonella enterica subsp. enterica serovar Enteritidis; procedure, shortened: as §1
# [23] = system: Enterococcus faecalis; assay: Antibacterial activity against Enterococcus faecalis ATCC 19433; assay type: functional, organism-based
# [24] = system: Salmonella enteritidis; assay: Antibacterial activity against Salmonella enteritidis AFLB 81 up to 250 uM after 24 hrs by liquid growth inhibition assay; assay type: functional, organism-based; details: Salmonella enterica subsp. enterica serovar Enteritidis; procedure, shortened: as §1
# [25] = Bactericidal activity against Salmonella choleraesuis ATCC 10708 after 24 hrs; assay type: functional, Salmonella enterica subsp. enterica serovar Choleraesuis; details: Salmonella enterica, ATCC 10708, 24 h
# Procedure, shortened: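 MBC: 10 μL from each clear well of the 24 h, 37 °C LB broth MIC plate spread on LB agar, incubated 24 h at 37 °C; MBC = lowest concentration with no growth on the plate.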
# [26] = system: Salmonella paratyphi; assay: Antibacterial activity against Salmonella paratyphi up to 250 uM after 24 hrs by liquid growth inhibition assay; assay type: functional, organism-based; details: Salmonella enterica subsp. enterica serovar Paratyphi A
# [27] = Cytotoxicity against human MCF7 cells assessed as cell viability at 3 uM after 24 hrs by MTT assay; assay type: cell-based; details: read-out: Activity
# [28] = Cytotoxicity against human MDA-MB-435 cells assessed as cell viability at 3 uM after 24 hrs by MTT assay; assay type: cell-based; details: read-out: Activity
# [29] = system: Salmonella typhimurium; assay: Antibacterial activity against Salmonella Typhimurium ATCC 13311 up to 250 uM after 24 hrs by liquid growth inhibition assay; assay type: functional, organism-based; details: Salmonella enterica subsp. enterica serovar Typhimurium; procedure, shortened: as §1
# [30] = system: Salmonella enteritidis; assay: Antibacterial activity against Salmonella enteritidis AFLB 81 after 24 hrs by liquid growth inhibition assay; assay type: functional, Salmonella enterica subsp. enterica serovar Enteritidis; details: Salmonella enterica, AFLB 81, 24 h; procedure, shortened: as §1
# [31] = system: Salmonella enterica subsp. enterica serovar Newport; assay: Inhibition of oxygen consumption in Salmonella newport clinical isolate at 0.25 uM after 35 mins by Gilson Clarke oxygraph analysis; assay type: functional; procedure, shortened: as §3
# [32] = Cytotoxicity against human MCF7 cells assessed as cell viability up to 100 uM after 24 hrs by MTT assay; assay type: cell-based; details: read-out: Activity; procedure, shortened: as §4
# [33] = system: Salmonella paratyphi; assay: Antibacterial activity against Salmonella paratyphi after 24 hrs by liquid growth inhibition assay; assay type: functional, Salmonella enterica subsp. enterica serovar Paratyphi A; details: Salmonella enterica
# [34] = system: Salmonella enteritidis; assay: Antibacterial activity against Salmonella enteritidis ATCC 13076 after 24 hrs by liquid growth inhibition assay; assay type: functional, Salmonella enterica subsp. enterica serovar Enteritidis; details: Salmonella enterica, ATCC 13076, 24 h; procedure, shortened: as §1
# [35] = Cytotoxicity against human MDA-MB-435 cells assessed as cell viability up to 100 uM after 24 hrs by MTT assay; assay type: cell-based; details: read-out: Activity; procedure, shortened: as §4
# [36] = system: Salmonella enteritidis; assay: Antibacterial activity against Salmonella enteritidis AFLB 11 after 24 hrs by liquid growth inhibition assay; assay type: functional, Salmonella enterica subsp. enterica serovar Enteritidis; details: Salmonella enterica, AFLB 11, 24 h; procedure, shortened: as §1
# [37] = system: Escherichia coli; assay: Antibacterial activity against Escherichia coli DH5alpha after 24 hrs by liquid growth inhibition assay; assay type: functional; details: DH5[alpha]; procedure, shortened: as §1
# [38] = system: Salmonella enteritidis; assay: Antibacterial activity against Salmonella enteritidis AFLB 41 after 24 hrs by liquid growth inhibition assay; assay type: functional, Salmonella enterica subsp. enterica serovar Enteritidis; details: Salmonella enterica, AFLB 41, 24 h; procedure, shortened: as §1
# [39] = system: Salmonella enterica subsp. enterica serovar Heidelberg; assay: Antibacterial activity against Salmonella heidelberg ATCC 8326 up to 250 uM after 24 hrs by liquid growth inhibition assay; assay type: functional; procedure, shortened: as §1
# [40] = system: Escherichia coli; assay: Antibacterial activity against Escherichia coli MC4100 after 24 hrs by liquid growth inhibition assay; assay type: functional; details: MC4100, 24 h; procedure, shortened: as §1
compound,measurement,setting,value
CC[C@H](C)[C@@H]1NC(=O)CNC(=O)[C@H](C(C)C)NC(=O)[C@H](Cc2ccccc2)NC(=O)[C@H](Cc2ccc(O)cc2)NC(=O)[C@@H]2CCC(=O)NCC(=O)NCC(=O)N[C@@H](C)C(=O)N[C@@H](CSSC[C@@H](C(=O)O)NC(=O)[C@H](Cc3ccccc3)NC(=O)[C@H](CO)NC(=O)[C@H]([C@@H](C)CC)NC(=O)[C@@H]3CCCN3C(=O)[C@H]([C@@H](C)O)NC(=O)CNC1=O)C(=O)N[C@@H](Cc1cnc[nH]1)C(=O)N[C@@H](C(C)C)C(=O)N1CCC[C@H]1C(=O)N2 (GGACHVPEYFVGIGTPISFC-OH; disulfide 4-20; lactam N-8),Activity,[1],inactive
same,Activity,[2],inactive
same,Activity,[3],inactive
same,MBC,[4],125 µM
same,Activity,[5],inactive
same,Stability,[6],Stable
same,inhibition,[7],Active
same,MBC,[8],31.2 µM
same,MIC,[9],90 µM
same,"viability at 24 h, up to 100 µM",[10],> 90%
same,MBC,[11],125 µM
same,Stability,[12],Unstable
same,Activity,[13],inactive
same,MIC,[14],80 µM
same,Activity,[15],inactive
same,MIC,[16],85 µM
same,MIC,[17],75 µM
same,Stability,[18],Unstable
same,MIC,[19],25 µM
same,"viability at 24 h, up to 100 µM",[20],> 90%
same,MIC,[21],83 µM
same,Activity,[22],inactive
same,Activity,[23],inactive
same,Activity,[24],inactive
same,MBC,[25],125 µM
same,Activity,[26],inactive
COc1cccc2c1C(=O)c1c(O)c3c(c(O)c1C2=O)C[C@@](O)(C(=O)CO)C[C@@H]3O[C@H]1C[C@H](N)[C@H](O)[C@H](C)O1 [DOXORUBICIN],"viability at 24 h, 3 µM",[27],20%
same,"viability at 24 h, 3 µM",[28],20%
CC[C@H](C)[C@H](NC(=O)CNC(=O)[C@@H](NC(=O)[C@H](Cc1ccccc1)NC(=O)[C@H](Cc1ccc(O)cc1)NC(=O)[C@@H]1CCC(=O)NCC(=O)NCC(=O)N[C@@H](C)C(=O)NCC(=O)N[C@@H](Cc2cnc[nH]2)C(=O)N[C@@H](C(C)C)C(=O)N2CCC[C@H]2C(=O)N1)C(C)C)C(=O)NCC(=O)N[C@H](C(=O)N1CCC[C@H]1C(=O)N[C@H](C(=O)N[C@@H](CO)C(=O)N[C@@H](Cc1ccccc1)C(=O)N[C@@H](Cc1ccc(O)cc1)C(=O)NCC(=O)O)[C@@H](C)CC)[C@@H](C)O [MICROCIN J25] (GGAGHVPEYFVGIGTPISFYG-OH; lactam N-8),Activity,[29],inactive
same,Activity,[5],inactive
same,MIC,[30],1.7 µM
same,inhibition,[31],Active
same,viability at 24 h,[32],> 80%
same,MIC,[9],1.5 µM
same,MIC,[14],1.5 µM
same,MIC,[33],1.5 µM
same,MIC,[34],1.8 µM
same,viability at 24 h,[35],> 80%
same,MIC,[36],2 µM
same,MIC,[16],2.8 µM
same,MIC,[37],5 µM
same,MIC,[19],0.5 µM
same,MIC,[38],1.6 µM
same,Activity,[39],inactive
same,MIC,[40],5 µM
